For the series, the system named is Male Wistar rats. Nature of the series: DEN model of hepatic fibrosis and inflammation, body weight and liver histology. Format: in vivo, rat. The conditions noted are these: for collagen proportional area (CPA), Sirius Red: weekly 100 mg/kg i.p. The method in brief: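 Male Wistar rats (190–220 g at start) got weekly i.p. DEN 100 mg/kg in PBS for 4 weeks, or PBS only as controls, and were sampled 1 or 7 days after the last dose. Formalin-fixed, paraffin-embedded 5 μm liver sections were stained with H&E, Sirius Red, and fibrin antibody (1:25). A pathologist scored modified Ishak HAI; CPA was the % Sirius Red area. Values are mean ± standard error, compared by t-test.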

Structures are written as SMILES.

Consider `CCN(CC)N=O` [DEN, diethylnitrosamine], for which, for the setting “1 day post DEN”, the “HAI score for inflammation (0 – 4)” value is listed as 3.54 ± 0.14; the “fibrin immunostaining, area stained” value is 3.56 ± 1.35; the “fibrosis Ishak score (0 – 6)” value is on record as 3.62 ± 0.31; the “collagen proportional area (CPA), Sirius Red” value was determined as 3.14 ± 1.27%. Moreover, under “7 days post DEN”, the “HAI score for inflammation (0 – 4)” value is 1.61 ± 0.16; the “fibrin immunostaining, area stained” value is 1.02 ± 0.58; the “fibrosis Ishak score (0 – 6)” value is 3.82 ± 0.25; the “collagen proportional area (CPA), Sirius Red” value is on record as 3.30 ± 0.65%.

(Values after paper PMC7935409 (Investigative radiology, 2020).)
